Test results published in ChEMBL document CHEMBL1124747, “Properties of the nucleic acid photoaffinity labeling agent 3-azidoamsacrine” (J Med Chem, 1990).

How the values were obtained:
[1] = Half-life was evaluated in water in the absence of light; type: ADME
[2] = test system: L5178Y; experiment: Relative mutation induction for L5178Y cells was evaluated at dose 0.005 mg/mL in dark condition (expt-II); type: functional, Mus musculus
In short: (§1)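 L5178Y suspension cells (3 × 10^6/mL, 5% CO2, 37 °C, shaking) exposed 20 h without activating enzyme; light arm irradiated 6.5 min (Hg lamp, <340 nm filtered). Cells washed, grown 24 h more and kept at 3 × 10^5/mL. Viability from 200 cells in soft agar; TFT (0.1 mg/mL) resistant colonies from 10^6 cells in triplicate dishes, counted at 10 days.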

[3] = test system: L5178Y; experiment: Relative mutation induction for L5178Y cells was evaluated at dose 0.005 mg/mL in light condition (expt-II); type: functional, Mus musculus; in short: as §1
[4] = test system: L5178Y; experiment: Relative toxicity against mammalian L5178Y cells at dose 0.005 mg/mL in dark condition (expt-II); type: functional, Mus musculus
In short: (§2)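 L5178Y mouse cells in suspension, 3 × 10^6 cells/mL, were exposed for 20 h at 37 °C in a shaker at 150 rpm under 5% CO2, without an activating enzyme. Light arms were irradiated for 6.5 min with a medium-pressure Hg lamp filtered to remove light below 340 nm; dark arms were not. Toxicity was taken as the Coulter-counted density of treated cells versus solvent control.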

[5] = test system: L5178Y; experiment: Relative toxicity against mammalian L5178Y cells at dose 0.005 mg/mL in light condition (expt-II); type: functional, Mus musculus; in short: as §2
[6] = test system: L5178Y; experiment: Viability of L5178Y cells was evaluated at dose 0.005 mg/mL in dark condition (expt-II); type: functional, Mus musculus
In short: (§3)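 L5178Y cells were exposed for 20 h at 3 × 10^6 cells/mL. Light arms then received 6.5 min of Hg-lamp irradiation filtered to remove light below 340 nm. Cells were washed twice in Fischer's medium, grown a further 24 h and held at 3 × 10^5 cells/mL. For viability, 200 cells were plated in soft-agar cloning medium in triplicate dishes, and colonies were counted by an automated counter after 10 days.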

[7] = test system: L5178Y; experiment: Viability of L5178Y cells was evaluated at dose 0.005 mg/mL in light condition (expt-II); type: functional, Mus musculus; in short: as §3
[8] = test system: L5178Y; experiment: Induction frequency for L5178Y cells was evaluated at dose 0.005 mg/mL in dark condition (expt-II); type: functional, Mus musculus; in short: as §1
[9] = test system: L5178Y; experiment: Induction frequency for L5178Y cells was evaluated at dose 0.005 mg/mL in light condition (expt-II); type: functional, Mus musculus; in short: as §1
[10] = test system: L5178Y; experiment: Mean value of mutation induction for L5178Y cells was evaluated at dose 0.005 mg/mL in dark condition (expt-II); type: functional, Mus musculus
In short: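 L5178Y cells in suspension culture, gassed with 5% CO2 in air, shaken at 150 rpm, 37 °C. Cells at 3 × 10^6/mL were dosed for 20 h, unirradiated and without activating enzyme, then washed twice in Fop and grown 24 h more. TFT-resistant mutants came from 10^6 cells plated in three dishes of cloning medium with 0.1 mg/mL TFT, colonies counted at 10 days; frequency expressed ×10^6.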

[11] = test system: L5178Y; experiment: Mean value of mutation induction for L5178Y cells was evaluated at dose 0.005 mg/mL in light condition (expt-II); type: functional, Mus musculus; in short: as §1
[12] = test system: L5178Y; experiment: Mutation frequency for L5178Y cells was evaluated at dose 0.005 mg/mL in dark condition (expt-II); type: functional, Mus musculus; in short: as §1
[13] = test system: L5178Y; experiment: Mutation frequency for L5178Y cells was evaluated at dose 0.005 mg/mL in light condition (expt-II); type: functional, Mus musculus; in short: as §1
[14] = Ability to block cleavage of G/GNCC site in Restriction endonuclease Sau961 with the test compound/DNA ratio 1(no. of sites=15); - = no activation
In short: (§4)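 pBR322 plasmid mixed with drug at 0.015, 0.12 or 0.48 mM (drug:DNA 1:8, 1:1 or 4:1), equilibrated on ice 30 min in the dark in 5 mM potassium phosphate pH 5.5, then irradiated 1 h with a medium-pressure Hg lamp (<340 nm filtered); dark set kept as control. Digested overnight with 10× excess enzyme plus DTT; fragments resolved on 1.2% agarose in TBE.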

[15] = Ability to block cleavage of G/GNCC site in Restriction endonuclease Sau961 with the test compound/DNA ratio 1:8(no. of sites=15); - = no activation; in short: as §4
[16] = Half-life was evaluated in water in the presence of light; type: ADME

half-life [1]: > 336 h
inhibition [14]: no activation
inhibition [15]: no activation
half-life [16]: 24 h
Compound: COc1cc(NS(C)(=O)=O)ccc1Nc1c2ccccc2nc2ccccc12 [AMSACRINE]
Relative activity [2]: 67
Relative activity [3]: 10
Relative toxicity [4]: 62
Relative toxicity [5]: 62
Viability [6]: 20
Viability [7]: 12.3
Induced frequency [8]: 439
Induced frequency [9]: 733
Mean value [10]: 57.7
Mean value [11]: 53
Mutation frequency [12]: 577 10e6 F
Mutation frequency [13]: 862 10e6 F
